Compounds with a hit are over-represented: about 1.6% of the library has one in this group of screens.
Arrestin-AP2 inh = inhibitors of beta-arrestin/AP2 binding, primary screen, biochemical, GPCR trafficking, flow cytometry. hit rate 0.31% among 340,000. FITC-arrestin peptide / GST-AP2 beads; AP2 beta2 appendage carries R879A mutation. AID 504490, 2011. inhibition, % at 10 µM. beta-arrestin 1 C-terminal peptide binding to AP2 beta2-adaptin appendage (human);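 active = inhibition above a set limit, near 3 SD of compounds lacking own fluorescence, cut at about 54% in these data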
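System: GST-tagged AP2 beta2-adaptin appendage (R879A) on 4 µm glutathione beads / Reagent: FITC-arrestin peptide, 50 nM / Detection: HyperCyt-sampled flow cytometry, FL1 channel, ex 488/em 535 nm / Timing: 12 min plus 1 h, RT / Buffer or medium: PBS plus Tween 20 (0.05%) and BSA (0.1%)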
JMJD2C inh = inhibitors of GASC-1 histone demethylase, primary screen, biochemical, fluorescence, DELFIA europium | GST-JMJD2C(1-420) H3K9me3 demethylation | inhibition, % at 2.35 µM | hit rate 0.069% among 330,000;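 active = more than half of a compound's replicate wells show inhibition beyond 50%, single wells judged on their own value; inconclusive = some, but no more than half, of replicates pass 50% inhibition; inactive = no replicate passes 50% inhibition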;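 note: signal counts dimethyl H3K9 product captured on neutravidin plate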
Target sequence (Q9H3R0 1-420 limits assumed): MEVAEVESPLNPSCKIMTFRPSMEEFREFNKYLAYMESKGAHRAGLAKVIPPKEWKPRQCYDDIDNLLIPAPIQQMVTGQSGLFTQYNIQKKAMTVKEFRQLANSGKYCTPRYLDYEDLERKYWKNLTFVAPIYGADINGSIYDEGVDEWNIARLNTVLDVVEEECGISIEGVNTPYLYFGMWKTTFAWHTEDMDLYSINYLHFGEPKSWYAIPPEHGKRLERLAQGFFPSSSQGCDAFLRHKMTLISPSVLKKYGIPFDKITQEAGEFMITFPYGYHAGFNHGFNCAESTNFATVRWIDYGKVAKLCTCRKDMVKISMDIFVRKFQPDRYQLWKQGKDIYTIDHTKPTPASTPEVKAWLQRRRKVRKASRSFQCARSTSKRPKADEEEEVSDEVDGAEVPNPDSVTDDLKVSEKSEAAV
T cell modulator = modulators of CD8 T cell-vesicle binding, primary screen, mouse 2C CD8+ T cells, flow cytometry | AID 2052, 2009 | 2C CD8+ T cell-vesicle binding; hits give low values | hit rate 0.068% among 330,000 | response (vesicle binding), % at 7 µM;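 active = response, share of CD8 T cells binding vesicles, and their 90th percentile fluorescence all below set limits, cut at about 80% in these data, passing the limit was not always enough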;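 note: values below 100% mean blocked vesicle binding to the CD8+ T cells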
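Also added: QL9-peptide-loaded Drosophila micro-vesicles bearing Ld, ICAM-1 and B7-1; Test system: purified 2C TCR transgenic mouse naive CD8+ T cells; Measured by: cytometric PE anti-B7-1 and Alexa647 anti-CD8 signals after 1% paraformaldehyde fixation; Timing: binding step 1.5 h, 37 °C, antibody labelling 20 min, ice.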
LANA-H2B inh = blockers of LANA interaction with H2A/H2B – biochemical, FP readout, HTS, primary screen | Protein LANA1 (Human herpesvirus 8 type P (isolate GK18)), Q9QR71 | cell-free LANA-H2A/H2B peptide, fluorescence polarization | inhibition, % (no concentration beside the values) | AID 2629, 2010 | hit rate 0.6% among 320,000; in the data active = inhibition mostly above about 10%, no sharp cut-off; inactive = mostly below about 6.7%
HDAC3 inh = HDAC3 deacetylase inhibitors, primary screen, biochemical, fluorescence, cell-free homogeneous | AID 2718, 2010 | recombinant HDAC3, fluorogenic peptide/trypsin coupled | Histone deacetylase 3 (Homo sapiens), O15379 | inhibition, % at 8.3 µM | hit rate 0.15% among 320,000; in the data active = inhibition above about 26%, passing the limit was not always enough; inconclusive = no clear call, values can overlap the other calls
Pemphigus Ab inh = inhibitors of pemphigus antibody binding to DSG3, primary screen, biochemical, bead-based, flow cytometry, scFv-GFP; Desmoglein-3 (Homo sapiens), P32926; DSG3-coupled beads, scFv-anti-DSG3-GFP binding; hits give low values; binding (percent of control), % at 10 µM; hit rate 0.48% among 310,000; AID 588358, 2011;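 active = binding more than 3 SD below its plate's average and above zero; inconclusive = below that plate limit but binding exactly zero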;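 note: hits lower antibody fragment binding to DSG3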
Hits are given with their value; – = inactive; ? = inconclusive; · = no result shown; + = active, no number; ! = a repeat was not active.

SMILES	Arrestin-AP2 inh	JMJD2C inh	T cell modulator	LANA-H2B inh	HDAC3 inh	Pemphigus Ab inh
CCCNC(=O)/C(C#N)=C1\N=C(NC(=O)c2ccco2)c2ccccc21	–	–	–	–	–	–
CCC(C)c1ccccc1NC(=O)c1cccc(-n2cnnn2)c1 (stereo not drawn)	–	–	–	–	–	–
COC(=O)c1ccccc1NC(=O)CSc1nc(N)cc(=O)[nH]1	–	–	–	–	–	56
O=c1sc(N2CCN(c3ccc(F)cc3)CC2)nc2ccsc12	–	–	–	–	–	79
CCN(CC)CCNC(=O)c1cn(CC)c2ccc(S(=O)(=O)N3CCc4ccccc4C3)cc2c1=O	–	–	–	–	–	–
CCOc1ccc(S(=O)(=O)NCC2(N3CCCCC3)CCCCC2)cc1	–	·	·	·	·	–
Cn1c(C(=O)NCCCN2CCOCC2)cc2c(=O)n(C)c3ccccc3c21	–	–	–	–	–	83.5
Cc1ccc([N+](=O)[O-])cc1S(=O)(=O)Nc1ccc(C(=O)N2CCN(C(=O)c3ccco3)CC2)cc1	–	–	–	16	–	–
N#Cc1nc(COc2ccc(-c3ccccc3)cc2)oc1NCCCN1CCOCC1	83	–	–	–	–	–
C/C(=N/NC(=O)Nc1ccccc1)c1ccc(C)cc1	–	–	–	–	–	–
Nc1cc(OC(=O)c2cccs2)nn1S(=O)(=O)c1ccccc1	–	–	–	–	95.8	–
COc1ccc(C(=O)n2cnnc2N)cc1	–	–	–	–	81	–
CC(=O)N(Nc1ccccc1)c1ccccc1	–	–	–	–	–	67
Cc1ccc2c(c1)N(C(C)C(=O)NCc1cccs1)C(=O)CO2 (stereo not drawn)	–	–	–	20	–	–
COc1ccc(CCn2c(NN=C(C)C)nc3c2c(=O)[nH]c(=O)n3C)cc1	–	–	–	–	–	–
CC1CCCN(C(=O)C2CCN(S(=O)(=O)c3ccccc3)CC2)C1 (stereo not drawn)	–	–	–	–	–	–
Cc1ccc(-n2c(-c3ccncc3)nnc2-c2cccs2)cc1	–	–	–	–	–	-8.5
COc1ccc2c(c1O)-c1ccccc1CCN(C)C2	–	–	–	–	–	–
CC(NC(=O)c1cc(COc2c(F)cccc2F)on1)c1cnn(-c2ccccc2)c1 (stereo not drawn)	–	–	–	47	–	–
CCCCNC(=O)c1ccc2c(c1)S(=O)(=O)c1ccccc1C2=O	–	–	–	–	–	–
COc1ccccc1C(C)NC(=O)C1CCN(S(=O)(=O)c2cccs2)CC1 (stereo not drawn)	–	–	–	+	–	–
Cc1nn(C)c(C)c1N1C(=O)c2cccc3c(N)ccc(c23)C1=O	–	–	–	133	–	–
CC(C)COc1ccc(C(=O)N2C(=O)c3ccc(N)cc3C2=O)cc1	–	–	–	–	–	39
O=C(Nc1ccccc1)c1ccc(S(=O)(=O)N2CCCC2)cc1	–	–	–	–	–	–
Nc1nc2c(c(=O)[nH]1)C(c1cccc3ccccc13)C1=C(N2)c2ccccc2C1=O (stereo not drawn)	–	·	·	·	·	41.0
SMILES	Arrestin-AP2 inh	JMJD2C inh	T cell modulator	LANA-H2B inh	HDAC3 inh	Pemphigus Ab inh
Cc1cccc(C)c1NC(=O)COC(=O)c1c2c(nc3ccccc13)/C(=C\c1ccc3c(c1)OCO3)CCC2	–	–	–	63	–	–
COc1ccc(C2(CNC(C)=O)CCCC2)cc1OC	–	–	–	–	–	–
CN(C)Cc1c(C(=O)N/N=C/c2cccc3ccccc23)nnn1-c1nonc1N	–	–	–	–	–	56
CCCc1cc(=O)oc2cc(C)cc(OCC(=O)Nc3ccccn3)c12	–	–	–	–	–	·
NSc1nc(N)c2nc(-c3ccccc3)c(-c3ccccc3)nc2n1	–	–	–	–	–	67
CCOC(=O)c1cc(C(C)(C)C)nc(SC)c1C#N	–	?	–	30	–	·
CCC(C)(C)NC(=O)C(c1ccncc1)N(C(=O)Cn1nnc2ccccc21)c1cc2c(cc1C(C)=O)OCO2 (stereo not drawn)	–	–	–	–	–	84
O=C(COC(=O)C1=COCCO1)Nc1cc(Cl)c(Cl)cc1Cl	–	–	–	–	–	–
COc1cccc(OC(=O)c2ccccc2)c1OC(=O)c1ccccc1	–	·	·	·	·	–
Cc1cc(OC(=O)c2ccccc2Br)c([N+](=O)[O-])c(=O)[nH]1	–	–	–	–	–	–
O=C(Nc1cccc(NC(=O)c2ccco2)c1)c1ccccc1	–	–	–	–	–	–
O=C(CCC(C(=O)c1ccccc1)c1ccccc1)c1ccccc1 (stereo not drawn)	·	·	·	·	·	–
COc1ccc(OCc2nnc(SCC(=O)Nc3ccc(C)cc3)o2)cc1	–	–	–	–	–	·
O=C(Nc1nc(-c2ccccc2)c(C(=O)c2ccccc2)s1)c1ccc(S(=O)(=O)N2CCCC2)cc1	–	–	–	–	–	-1.0
Cc1cc(S(=O)(=O)N2CCN(Cc3ccccc3)CC2)c(C)s1	–	–	74	–	–	–
C=CCN1C=C/C(=C\C=C(C#N)C#N)c2ccccc21	–	–	–	–	–	–
CN1CCCN(C(=O)c2cccc(Br)c2)CC1	–	–	–	12	–	–
CCCOC(=O)CSc1nc(N)c(C#N)c(CC)c1C#N	–	–	–	–	–	13
Cc1ccc(O)c(-c2cc(C(=O)Nc3ccc(S(=O)(=O)Nc4nccc(C)n4)cc3)[nH]n2)c1	–	–	–	78.0	–	–
CC(NC(=O)CCC(=O)N1CCCCCC1)c1ccccc1 (stereo not drawn)	–	–	–	14	–	–
C[n+]1ccccc1/C=N/O	–	–	–	18!	–	–
CCOc1ccc(NC(=O)CN2C(=O)NC(C)(c3ccc4c(c3)OCCCO4)C2=O)cc1OCC (stereo not drawn)	–	·	·	·	·	–
COc1cccc(NC(=O)CN(C)CC(=O)Nc2ccc(C)c(S(=O)(=O)N3CCOCC3)c2)c1	–	·	·	·	·	–
NC(=O)NC(=O)CN1c2cccc3cccc(c23)S1(=O)=O	–	–	–	–	–	–
C#CCOCCOCCOCCNc1nc(N2CCN(C(=O)[C@H](CCC(=O)O)n3cc([C@@H](N)CC(N)=O)nn3)CC2)nc(N2CCN(C(=O)[C@H](CCC(=O)O)n3cc([C@@H](N)CC(N)=O)nn3)CC2)n1	–	–	–	156.0	–	–
COc1ccccc1OCC(=O)N1CCN(c2ccccc2OC)CC1	–	?	–	–	–	–
